# Measurements taken from ChEMBL document CHEMBL4316660, “Isarubrolones Containing a Pyridooxazinium Unit from Streptomyces as Autophagy Activators” (J Nat Prod, 2019).
# The source made the active and inactive calls. The rule behind the calls is not given here.
# Experiments:
# Assay type in all cases: functional, cell-based
# HepG2 [1] = assay: Induction of autophagy in human HepG2 cells assessed as increase in LC3B2/1 ratio up to 20 uM measured after 24 hrs by Western blot analysis
# Method in brief: (§1)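 HepG2 cells exposed 24 h to test agent at final 1, 5, 10 or 20 μM. Lysis in RIPA buffer with protease inhibitor cocktail. Proteins resolved on 12% SDS-PAGE, blotted to nitrocellulose, and probed with antibodies to LC3B, P62, ATG5, ATG7, ATG4a and ATG4b. GAPDH served as loading control. Autophagosome formation was read as the LC3B II/I ratio.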
# HepG2 [2] = assay: Induction of autophagy in human HepG2 cells assessed as decrease in P62 protein level measured after 24 hrs by Western blot analysis; method in brief: as §1
# HepG2 [3] = assay: Induction of autophagy in human HepG2 cells assessed as decrease in ATG4a protein level up to 20 uM measured after 24 hrs by Western blot analysis; method in brief: as §1
# HepG2 [4] = assay: Induction of autophagy in human HepG2 cells assessed as increase in ATG7 protein level up to 20 uM measured after 24 hrs by Western blot analysis; method in brief: as §1
# HepG2 [5] = assay: Induction of autophagy in human HepG2 cells assessed as increase in ATG5 protein level up to 20 uM measured after 24 hrs by Western blot analysis; method in brief: as §1
# HepG2 [6] = assay: Induction of autophagy in human HepG2 cells assessed as increase in ATG4b protein level up to 20 uM measured after 24 hrs by Western blot analysis; method in brief: as §1
# A549 = assay: Cytotoxicity against human A549 cells by MTT assay
# HepG2 [7] = assay: Cytotoxicity against human HepG2 cells by MTT assay
# HCT-116 = assay: Cytotoxicity against human HCT116 cells by MTT assay
# NCI-H460 = assay: Cytotoxicity against human H460 cells by MTT assay
SMILES,Activity (HepG2 [1]),Activity (HepG2 [2]),Activity (HepG2 [3]),Activity (HepG2 [4]),Activity (HepG2 [5]),Activity (HepG2 [6]),IC50 (A549) [µM],IC50 (HepG2 [7]) [µM],IC50 (HCT-116) [µM],IC50 (NCI-H460) [µM]
CC[C@@H](O)C(=O)C1=C2C=C(C)Oc3c4c(c(=O)cc(c32)C1=O)[C@]1(O)[C@H](O4)O[C@H](C)[C@@H](OC)[C@H]1O,Active,Dose-dependent effect,Active,Active,Active,Active,–,–,–,–
CC[C@@H](O)c1nc(C)cc2c1C(=O)c1cc(=O)c3c(c(O)c1-2)O[C@@H]1O[C@H](C)[C@@H](OC)[C@@H](O)[C@]31O,Active,Dose-dependent effect,Active,Active,Active,Active,770 to 1800,770 to 1800,770 to 1800,770 to 1800
CC[C@H]1O[C@@](C)(O)C[n+]2c(C)cc3c(c21)C(=O)c1cc(=O)c2c(c(O)c1-3)O[C@@H]1O[C@H](C)[C@@H](OC)[C@@H](O)[C@]21O,Active,Dose-dependent effect,Active,Active,Active,Active,190 to 530,190 to 530,190 to 530,190 to 530
CCCC(=O)C1=C2C=C(C)Oc3c4c(c(=O)cc(c32)C1=O)[C@]1(O)[C@H](O4)O[C@H](C)[C@@H](OC)[C@H]1O,Active,Dose-dependent effect,Active,Active,Active,Active,–,–,–,–
CC[C@H]1OC(=O)C[n+]2c(C)cc3c(c21)C(=O)c1cc(=O)c2c(c(O)c1-3)O[C@@H]1O[C@H](C)[C@@H](OC)[C@@H](O)[C@]21O,Active,Dose-dependent effect,Active,Active,Active,Active,–,–,–,–
